Measured values: article PMC2906681 (Biochemical pharmacology, 2010)
Where a chain is given by its changes, count along the chain named. One block for each compound: values may come before it.

Experiments:
[1] = target: T1, GST-Shp2 PTP domain protein (Homo sapiens, UniProt Q06124); test: In vitro Shp2 PTP activity inhibition assay; format: biochemical
T1 sequence (Q06124 247-517 limits assumed): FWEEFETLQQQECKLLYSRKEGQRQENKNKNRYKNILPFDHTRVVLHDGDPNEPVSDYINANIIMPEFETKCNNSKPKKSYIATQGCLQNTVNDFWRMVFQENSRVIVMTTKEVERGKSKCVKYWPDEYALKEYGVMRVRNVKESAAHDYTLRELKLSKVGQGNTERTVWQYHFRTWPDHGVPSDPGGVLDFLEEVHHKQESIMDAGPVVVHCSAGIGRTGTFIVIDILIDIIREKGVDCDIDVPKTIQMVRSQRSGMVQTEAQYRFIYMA

TF-1/Shp2^E76K cells [2] = test: Fluorescence uptake assay; format: in vitro ADME; conditions: 5 h incubation, ex/em 485/535 nm
Method in brief: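 TF-1/Shp2E76K cells (6 × 10^5 in 1 ml RPMI1640/10% FBS) were incubated 5 h at 37 °C/5% CO2 with test compound or DMSO. Fluorescence (485/535 nm) was read in the whole suspension, then in cell-free medium (supernatant plus washes) and in twice-washed pellets. Fraction totals were expressed relative to the 100 µM suspension, set as 100%. Two duplicate experiments (n = 4).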

cells = test: Confocal laser scanning microscopy of compound uptake; format: in vitro ADME; conditions: 25 µM, 3 h
Method in brief: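 TF-1/Shp2E76K cells grown in glass-bottom dishes were exposed to test compound at 25 µM for 3 h, then Hoechst 33342 (5 µg/ml) was added. Internal confocal sections were imaged with a 63X/1.40NA oil objective (2,520×), using 458 nm argon and 405 nm diode excitation with tunable emission filters. Compound fluorescence was viewed green.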

Shp2 [3] = target: T2, Shp2 (Homo sapiens, UniProt Q06124); test: EGF-stimulated Shp2 PTP activity in immune complexes from MDA-MB-468 cells; format: cell-based; conditions: EGF 50 ng/ml 10 min
T2 sequence (Q06124 1-593): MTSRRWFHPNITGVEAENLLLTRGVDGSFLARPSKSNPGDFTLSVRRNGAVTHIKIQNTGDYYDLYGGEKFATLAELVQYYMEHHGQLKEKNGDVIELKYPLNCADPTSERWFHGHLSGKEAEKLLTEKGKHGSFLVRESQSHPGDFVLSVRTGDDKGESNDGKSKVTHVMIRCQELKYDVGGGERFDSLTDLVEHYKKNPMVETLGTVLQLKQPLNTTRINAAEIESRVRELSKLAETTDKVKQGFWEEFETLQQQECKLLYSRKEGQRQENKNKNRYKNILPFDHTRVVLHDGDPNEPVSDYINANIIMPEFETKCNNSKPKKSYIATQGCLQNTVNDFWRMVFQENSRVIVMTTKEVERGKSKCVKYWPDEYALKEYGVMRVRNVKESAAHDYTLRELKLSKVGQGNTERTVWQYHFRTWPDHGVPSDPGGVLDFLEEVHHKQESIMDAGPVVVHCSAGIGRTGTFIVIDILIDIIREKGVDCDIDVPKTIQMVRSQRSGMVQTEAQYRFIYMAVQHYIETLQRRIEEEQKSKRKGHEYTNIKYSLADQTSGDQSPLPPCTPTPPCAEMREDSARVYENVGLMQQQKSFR
Method in brief: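 Sub-confluent MDA-MB-468 cells were serum-starved 18 h in DMEM/0.1% BSA, pretreated overnight with test compound (20 or 100 µM), then EGF-stimulated (50 ng/ml, 10 min). Lysate (0.2 mg, Hepes pH 7.4 PTP lysis buffer) was immunoprecipitated with anti-Shp2/protein G for 2 h at 4 °C and washed. Complexes were reacted with 50 µM DiFMUP for 20 min at room temperature, and DiFMU fluorescence was read. Pellets were immunoblotted for Shp2. Two experiments, duplicates.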

[4] = tested on: paxillin dephosphorylation; test: EGF-induced paxillin tyrosine dephosphorylation in MDA-MB-468 cells; format: cell-based; conditions: 20 µM, 2 h; EGF 50 ng/ml 10 min
Method in brief: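 Serum-starved MDA-MB-468 cells received test compound (20 µM, 2 h) and/or EGF (50 ng/ml, 10 min). Cells were lysed on ice in Tris buffer (pH 7.5) containing Na3VO4, NaF, pyrophosphate and protease inhibitors. Paxillin was immunoprecipitated, resolved by SDS-PAGE and immunoblotted with anti-phosphotyrosine and anti-paxillin antibodies.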

Erk1/2 activation = test: EGF-stimulated Erk1/2 activation in MDA-MB-468 cells; format: cell-based; conditions: 0–20 µM tested, EGF 2 ng/ml 5 min
Method in brief: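 Serum-starved MDA-MB-468 cells were pretreated with test compound (0–20 µM), then stimulated with EGF (2 ng/ml, 5 min). Cleared lysates were immunoblotted for dual-phosphorylated Erk1/2 and total Erk1/2.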

MDA-MB-468 cells = test: Transwell cell migration assay; format: cell-based; conditions: EGF 10 ng/ml, 16 h
Shp2^E76K = target: T3, Shp2^E76K (Homo sapiens, UniProt Q06124, E76K); test: Shp2^E76K PTP activity in immune complexes from TF-1/Shp2^E76K cells; format: cell-based; conditions: GM-CSF-free medium
T3 sequence (Q06124 1-593 E76K): T2 sequence (Q06124 1-593) with E76K
Method in brief: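 TF-1/Shp2E76K cells were treated in GM-CSF-free RPMI1640/10% FBS with test compound at various concentrations. Flag-Shp2E76K was immunoprecipitated with anti-Flag M2/protein G (0.2 mg lysate, 2 h, 4 °C) and washed. Complexes were incubated with 50 µM DiFMUP for 20 min at room temperature, and fluorescence was measured. Part of each immunoprecipitate was blotted for Shp2. Two experiments.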

pErk1/2 and Bcl-XL = pErk1/2 and Bcl-XL immunoblotting in TF-1/Shp2^E76K cells; format: cell-based; conditions: concentration-dependent
TF-1/Shp2^E76K cells [5] = test: Cell growth assay; format: cell-based
Method in brief: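 TF-1/Shp2E76K cells were plated at 1,000 cells/well in triplicate in RPMI1640/10% FBS without GM-CSF, with test compound. The compound volume was ≤0.1% of the total. Cells were incubated 4 days at 37 °C/5% CO2, then relative viable cell number was read with CellTiterGlo. Data came from two triplicate experiments.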

TF-1/Shp2^E76K cells [6] = test: EB/AO staining apoptosis assay; format: cell-based; conditions: 3 days, base level 4.2%
[7] = tested on: STAT1 tyrosine phosphorylation; test: IFN-γ-stimulated STAT1 tyrosine phosphorylation in HT-29 cells; format: cell-based; conditions: 20 µM, 2 h pre-treatment, IFN-γ 20 U/ml
ISRE-luciferase reporter = test: ISRE luciferase reporter assay in HT-29 cells; format: cell-based
Method in brief: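 HT-29 cells (5 × 10^5 per well) were co-transfected by lipofection with 1.6 µg pISRE-Luc and 0.4 µg β-gal plasmids. They were then stimulated with 50 U/ml IFN-γ for 6 h or left unstimulated. Luciferase was normalized to β-galactosidase activity; two duplicate experiments (n = 4).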

p21 = p21 expression in HT-29 cells; format: cell-based; conditions: 12.5 µM with IFN-γ, 24 h, versus IFN-γ alone
Method in brief: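 HT-29 cells were treated 24 h with IFN-γ at indicated amounts, with or without test compound at 12.5 µM. Cell lysates were immunoblotted for p21, with β-actin as loading reference.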

HT-29 cells = test: Cell growth assay; format: cell-based; conditions: for fraction of inhibition: 4 days
Method in brief: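 HT-29 cells at 1,000 cells/well, in triplicate, in RPMI1640/10% FBS with IFN-γ (100 U/ml) and/or test compound or vehicle. Compound volume kept ≤0.1% of total. Incubated 4 days at 37 °C/5% CO2. Relative viable cell number was read by CellTiterGlo luminescence. Synergism of the two agents was calculated with the Bliss definition.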

[8] = target: T4, His-tagged Shp2 (amino acids 1–525) (Homo sapiens, UniProt Q06124); test: Surface plasmon resonance; conditions: SPR, 1:1 binding model
T4 sequence (Q06124 1-525): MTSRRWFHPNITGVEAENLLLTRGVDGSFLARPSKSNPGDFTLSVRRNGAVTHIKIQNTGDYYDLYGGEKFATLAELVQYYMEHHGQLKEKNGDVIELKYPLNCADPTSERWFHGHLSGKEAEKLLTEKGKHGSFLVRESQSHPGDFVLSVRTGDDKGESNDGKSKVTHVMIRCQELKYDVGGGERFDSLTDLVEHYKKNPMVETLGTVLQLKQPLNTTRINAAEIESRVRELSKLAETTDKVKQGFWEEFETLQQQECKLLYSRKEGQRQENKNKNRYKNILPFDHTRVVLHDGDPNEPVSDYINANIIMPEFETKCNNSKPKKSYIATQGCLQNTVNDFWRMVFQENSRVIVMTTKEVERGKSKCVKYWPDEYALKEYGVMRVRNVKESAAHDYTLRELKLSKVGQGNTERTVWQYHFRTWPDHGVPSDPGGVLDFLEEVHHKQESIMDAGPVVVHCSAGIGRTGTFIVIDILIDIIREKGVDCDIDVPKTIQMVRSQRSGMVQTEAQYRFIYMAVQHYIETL

[9] = target: T5, non-fusion Shp2 PTP protein (Homo sapiens, UniProt Q06124); test: Enzyme kinetics analysis of Shp2 PTP inhibition; format: biochemical; conditions: Lineweaver-Burk, AIC comparison
T5 sequence (Q06124 247-517 limits assumed): T1 sequence (Q06124 247-517 limits assumed)

Shp2 [10] = target: T2, Shp2; test: Cell-based Shp2 inhibition assays
Shp1 = conditions: cited from earlier work
most of other PTPs = conditions: cited from earlier work

IC50 [1]: > 100 µM
fluorescent signal associated with the cell pellets (TF-1/Shp2^E76K cells [2]): substantial amount
green fluorescence in confocal images of internal sections of cells (cells): readily detectable
reduction of EGF-stimulated Shp2 PTP activity (Shp2 [3]; 20 µM pre-treatment overnight): 77%
Shp2^E76K PTP activity in treated cells (Shp2^E76K): lower Shp2^E76K PTP activity
Compound: COC(=O)c1cccc(N/N=C2\C(=O)Nc3ccc(S(=O)(=O)NCc4ccc(F)cc4)cc32)c1 [SPI-112Me, (Z)-3-(2-(5-(N-(4-fluorobenzyl)sulfamoyl)-2-oxoindolin-3-ylidene)hydrazinyl)benzoic acid methyl ester]
effect on EGF-induced paxillin tyrosine dephosphorylation [4]: prevented
concentration at which inhibition of EGF-stimulated pErk1/2 signal was observed (Erk1/2 activation): 10 µM
reduction of EGF-stimulated cell migration (MDA-MB-468 cells; 12.5 µM): 62%
effect on EGF-stimulated cell migration (MDA-MB-468 cells; 25 µM): completed blocked
amounts of pErk1/2 and Bcl-XL (pErk1/2 and Bcl-XL): reduced
IC50 (TF-1/Shp2^E76K cells [5]; 96 h, read-out: concentration giving a 50% decrease in viable cells): 10 µM
apoptotic cells (TF-1/Shp2^E76K cells [6]; 12.5 µM): 9.3%
apoptotic cells (TF-1/Shp2^E76K cells [6]; 25 µM): 18.8%
effect on IFN-γ-stimulated STAT1 tyrosine phosphorylation [7]: increased amount of tyrosine-phosphorylated STAT1
activation of ISRE luciferase activity (ISRE-luciferase reporter; 10 µM SPI-112Me plus IFN-γ 50 U/ml): 54%
activation of ISRE luciferase activity (ISRE-luciferase reporter; 25 µM SPI-112Me plus IFN-γ 50 U/ml): 98%
p21 expression (p21): higher levels of p21
fraction of inhibition (HT-29 cells; 6.25 µM SPI-112Me alone): 0.32
fraction of inhibition (HT-29 cells; 6.25 µM SPI-112Me plus IFN-γ 100 U/ml): 0.57
fraction of inhibition (HT-29 cells; 12.5 µM SPI-112Me alone): 0.71
fraction of inhibition (HT-29 cells; 12.5 µM SPI-112Me plus IFN-γ 100 U/ml): 0.84
combination effect with IFN-γ on inhibition of cell growth (Bliss) (HT-29 cells; IFN-γ 100 U/ml plus SPI-112Me): synergistic

Compound: IFN-γ: interferon-γ, cytokine used to stimulate STAT1 signaling in HT-29 cells
activation of ISRE luciferase activity (ISRE-luciferase reporter; IFN-γ 50 U/ml alone, 6 h): 26%
fraction of inhibition (HT-29 cells; IFN-γ 100 U/ml alone): 0.18

association rate Ka [8]: 22400 M⁻¹ s⁻¹
best fitted inhibition model [9]: competitive inhibition model
activity in cell-based Shp2 inhibition assays (Shp2 [10]): no detectable activity
fluorescent signal associated with the cell pellets (TF-1/Shp2^E76K cells [2]): only trace amount
green fluorescence in confocal images of internal sections of cells (cells): did not have green fluorescence
effect on EGF-stimulated Shp2 PTP activity (Shp2 [3]; 100 µM pre-treatment overnight): did not affect
Shp2^E76K PTP activity in treated cells (Shp2^E76K): no decrease
Compound: O=C1Nc2ccc(S(=O)(=O)NCc3ccc(F)cc3)cc2/C1=N/Nc1cccc(C(=O)O)c1 [SPI-112, (Z)-3-(2-(5-(N-(4-fluorobenzyl)sulfamoyl)-2-oxoindolin-3-ylidene)hydrazinyl)benzoic acid]
effect on viable cells (TF-1/Shp2^E76K cells [5]; GM-CSF-free medium, 4 days): did not affect

Compound: O=C(O)c1cc(O)c(=O)c2c(O)c(O)ccc2c1 [DCA, 7-deshydroxypyrogallin-4-carboxylic acid]
Shp1 inhibition compared with Shp2 (Shp1): same potency

Compound: O=C1C(=NNc2ccc(S(=O)(=O)O)cc2)C(c2ccc([N+](=O)[O-])cc2)=NN1c1ccccc1 [PHPS1, phenylhydrazonopyrazolone sulfonate 1]
selectivity against Shp1 (Shp1): 14 fold
selectivity against most of other PTPs (most of other PTPs): > 10
